In series [1] the target is Poly [ADP-ribose] polymerase 2 (Homo sapiens, UniProt Q9UGN5). Kind of series: Inhibition of PARP-2 (unknown origin) pre-incubated for 30 mins before addition of activated DNA and NAD by chemiluminescent assay.
In series [2] the target is T1, Poly [ADP-ribose] polymerase 1 (Homo sapiens, UniProt P09874). Briefly: Inhibition of PARP-1 in human HeLa cells incubated for 18 hrs in presence of H2O2. The class given is cell-based.
Series [3] concerns the target T1, Poly [ADP-ribose] polymerase 1. Kind of series: Inhibition of human PARP-1 catalytic domain (662 to 1011 residues) expressed in Escherichia coli BL21(DE3) cells pre-incubated for 30 mins before addition of activated DNA and NAD by fluorescence based assay.
A short description of series [4]: Solubility of the compound. The class given is physicochemical.
The target of a further series is hERG (KCNH2) (Homo sapiens, UniProt Q12809). Briefly: Inhibition of human ERG activity at 20 uM by functional cellular assay.
Sequence of hERG (KCNH2) (Q12809 whole entry): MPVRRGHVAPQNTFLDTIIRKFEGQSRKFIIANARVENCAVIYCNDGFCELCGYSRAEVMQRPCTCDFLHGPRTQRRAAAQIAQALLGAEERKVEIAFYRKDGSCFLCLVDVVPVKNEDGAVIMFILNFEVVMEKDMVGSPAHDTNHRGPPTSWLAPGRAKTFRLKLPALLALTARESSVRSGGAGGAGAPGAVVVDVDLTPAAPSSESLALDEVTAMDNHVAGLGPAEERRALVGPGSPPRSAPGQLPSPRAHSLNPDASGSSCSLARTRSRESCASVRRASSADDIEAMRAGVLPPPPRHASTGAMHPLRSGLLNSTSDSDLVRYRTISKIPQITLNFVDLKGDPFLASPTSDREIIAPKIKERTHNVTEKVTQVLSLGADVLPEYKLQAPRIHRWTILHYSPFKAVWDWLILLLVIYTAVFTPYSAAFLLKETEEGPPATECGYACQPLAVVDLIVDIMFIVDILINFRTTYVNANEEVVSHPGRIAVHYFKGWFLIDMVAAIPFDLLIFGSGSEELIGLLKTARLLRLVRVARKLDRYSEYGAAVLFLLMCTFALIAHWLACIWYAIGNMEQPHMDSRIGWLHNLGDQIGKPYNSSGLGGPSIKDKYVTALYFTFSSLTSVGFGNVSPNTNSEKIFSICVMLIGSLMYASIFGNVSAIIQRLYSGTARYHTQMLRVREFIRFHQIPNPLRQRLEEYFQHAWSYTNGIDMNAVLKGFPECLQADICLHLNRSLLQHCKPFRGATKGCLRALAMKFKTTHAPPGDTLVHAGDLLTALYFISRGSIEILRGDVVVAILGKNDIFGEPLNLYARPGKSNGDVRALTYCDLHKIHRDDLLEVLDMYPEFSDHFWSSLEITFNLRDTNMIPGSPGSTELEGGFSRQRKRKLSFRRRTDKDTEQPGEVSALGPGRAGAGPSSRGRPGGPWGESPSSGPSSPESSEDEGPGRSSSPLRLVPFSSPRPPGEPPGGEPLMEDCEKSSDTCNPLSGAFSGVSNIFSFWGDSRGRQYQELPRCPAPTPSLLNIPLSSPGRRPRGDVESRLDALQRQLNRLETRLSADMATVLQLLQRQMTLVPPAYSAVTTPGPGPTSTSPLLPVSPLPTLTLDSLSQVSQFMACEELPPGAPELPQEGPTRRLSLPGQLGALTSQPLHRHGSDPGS
The subject of the next series is MDA-MB-436. Kind of series: Antitumor activity against human MDA-MB-436 cells xenografted in BALB/c nude mouse assessed as inhibition of tumor growth at 25 to 50 mg/kg, po BID for 28 days followed by treatment was interruption and monitored for additional 2 months. Particulars: dose 25-50 mg/kg, time 28.0 day. The series is classed as functional, organism-based. In outline: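 Female 8-week-old BALB/c nude mice receive 5 × 10⁶ cells in PBS:Matrigel 1:1 subcutaneously in the right flank. […] Tumors are then monitored 2 more months. Caliper volume V = 0.5ab² is taken twice weekly.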
Background: A xenograft is tissue or cells of one species grown in another, often human tumour cells in immunodeficient mice.

A short description of series [5]: Oral bioavailability in Sprague-Dawley rat at 5 mg/kg by LC-MS/MS analysis. The series is classed as ADME, organism-based. Particulars: in vivo. In outline: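 Pharmacokinetics in Sprague-Dawley rats, three per group. iv 2 mg/kg in 38% DMA in water; po 5 mg/kg. Plasma was protein-precipitated, diluted with water and analysed by LC-MS/MS using an acetonitrile/0.1% formic acid gradient. Values are means of three rats.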

Series [6] can be described thus: Clearance in mouse liver microsomes. The series is classed as ADME, Microsome. Particulars: read-out: CLH. A general note: Liver microsomes are vesicles of endoplasmic reticulum, rich in cytochrome P450 enzymes.
In series [7] the test system is NCI-H209. Briefly: Antitumor activity against human NCI-H209 cells xenografted in BALB/c nude mouse assessed as tumor relapse at 50 mg/kg, po QD for 5 consecutive days at start of study and again 14 days later and measured after 48 days. The series is classed as functional, organism-based. The following applies: time 19.0 day. In outline: (§1)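 Female BALB/c nude mice are implanted subcutaneously with 1 × 10⁷ H209 cells in cold PBS. At ~175 mm³ they are randomized into four groups of 8. TMZ is given orally in 0.5% MC at 10 mL/kg, QD on days 1–5 and 15–19. Caliper tumor volume (0.5ab²) is measured twice weekly and reported as mean ± SEM.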

Series [8] deals with NCI-H209. Briefly: Antitumor activity against human NCI-H209 cells xenografted in BALB/c nude mouse assessed as PR rate at 50 mg/kg, po QD for 5 consecutive days at start of study and again 14 days later. The class given is functional. The following applies: time 19 day. In outline:
as §1

In series [9] the test system is NCI-H209. Briefly: Antitumor activity against human NCI-H209 cells xenografted in BALB/c nude mouse assessed as inhibition of tumor growth at 50 mg/kg, po QD for 5 consecutive days at start of study and again 14 days later. The series is classed as functional, organism-based. Particulars: time 19.0 day. In outline: as §1
Series [10] is described as follows: Clearance in rat at 5 mg/kg, po by LC-MS/MS analysis. The following applies: in vivo. The series is classed as ADME, organism-based.
Series [11] can be described thus: AUC (0 to 24 hrs) in rat at 5 mg/kg, po by LC-MS/MS analysis. Details: time < 24 hr, route oral, dose 5 mg/kg. The series is classed as ADME, organism-based. Particulars: in vivo.

The values that follow come from ChEMBL document CHEMBL4673340 (J Med Chem, 2020).

Activity calls are given as the source filed them. The calls are words filed in the database; no cut-off is given here.

T1 sequence (P09874 whole entry, the tested form may be a part): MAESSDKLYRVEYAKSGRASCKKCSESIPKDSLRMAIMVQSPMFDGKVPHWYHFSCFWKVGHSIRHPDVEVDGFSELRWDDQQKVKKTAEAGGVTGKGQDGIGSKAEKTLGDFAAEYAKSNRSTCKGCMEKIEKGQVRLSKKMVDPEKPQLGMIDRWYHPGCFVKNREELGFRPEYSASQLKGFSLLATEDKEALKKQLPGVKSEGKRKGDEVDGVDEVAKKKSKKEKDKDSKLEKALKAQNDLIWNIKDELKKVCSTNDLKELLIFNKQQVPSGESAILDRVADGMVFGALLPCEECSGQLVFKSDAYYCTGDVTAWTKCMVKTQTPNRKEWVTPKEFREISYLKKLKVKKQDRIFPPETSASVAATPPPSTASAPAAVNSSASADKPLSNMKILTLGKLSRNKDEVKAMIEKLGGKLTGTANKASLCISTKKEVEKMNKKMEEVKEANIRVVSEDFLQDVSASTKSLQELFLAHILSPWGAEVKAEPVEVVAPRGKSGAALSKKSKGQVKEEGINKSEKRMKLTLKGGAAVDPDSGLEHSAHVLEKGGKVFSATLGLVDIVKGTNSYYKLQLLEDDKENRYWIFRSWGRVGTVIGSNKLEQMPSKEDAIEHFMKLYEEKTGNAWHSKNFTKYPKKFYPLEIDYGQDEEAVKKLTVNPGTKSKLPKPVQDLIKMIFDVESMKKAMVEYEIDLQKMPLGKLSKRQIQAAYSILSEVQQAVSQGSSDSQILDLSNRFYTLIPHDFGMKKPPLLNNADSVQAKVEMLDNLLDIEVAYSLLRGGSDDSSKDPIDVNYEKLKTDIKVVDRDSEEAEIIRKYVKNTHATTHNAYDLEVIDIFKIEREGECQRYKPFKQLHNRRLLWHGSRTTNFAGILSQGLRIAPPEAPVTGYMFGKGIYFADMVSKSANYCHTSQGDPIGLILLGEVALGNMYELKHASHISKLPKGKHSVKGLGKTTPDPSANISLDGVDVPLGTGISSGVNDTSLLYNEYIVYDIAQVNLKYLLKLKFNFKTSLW
Sequence of Poly [ADP-ribose] polymerase 2 (Q9UGN5 whole entry): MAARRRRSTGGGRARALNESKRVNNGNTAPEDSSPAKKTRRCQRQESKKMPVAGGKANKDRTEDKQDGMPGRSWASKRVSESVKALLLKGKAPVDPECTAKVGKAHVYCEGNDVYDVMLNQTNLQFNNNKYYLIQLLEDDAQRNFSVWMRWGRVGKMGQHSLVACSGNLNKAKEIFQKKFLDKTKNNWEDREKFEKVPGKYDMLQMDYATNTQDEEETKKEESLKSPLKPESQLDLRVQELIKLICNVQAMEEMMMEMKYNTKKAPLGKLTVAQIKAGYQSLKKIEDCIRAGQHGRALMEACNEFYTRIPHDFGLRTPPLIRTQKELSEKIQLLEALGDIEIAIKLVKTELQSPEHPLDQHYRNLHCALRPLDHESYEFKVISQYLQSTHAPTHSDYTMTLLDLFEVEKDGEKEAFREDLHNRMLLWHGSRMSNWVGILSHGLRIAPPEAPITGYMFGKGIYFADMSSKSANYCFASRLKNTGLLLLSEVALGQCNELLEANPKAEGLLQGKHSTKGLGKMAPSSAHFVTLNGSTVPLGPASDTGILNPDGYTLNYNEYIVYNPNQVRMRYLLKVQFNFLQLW

Broadly, the IC50 is the concentration at which inhibition is half-maximal. High values mean weaker potency in that assay, low ones greater potency in that assay. In [1], `O=C1NN=C2CC(c3ccccc3)Cc3[nH]c4cc(F)cc1c4c32` (stereo not drawn) registered an IC50 of 1.8 nM.

The term EC50 denotes the concentration giving half of the maximal effect. Take `CC1(C)C(C(=O)N2CC3=NNC(=O)c4cc(F)cc5[nH]c(c3c45)C2)C1(C)C`: the EC50 in series [2] is 16.6 nM. This molecule also yielded an IC50 in [3] of 17.9 nM.

With `O=C1NN=C2CN(C(=O)[C@@H]3CCCN3)Cc3[nH]c4cc(F)cc1c4c32`, the EC50 in series [2] is 11.7 nM. In addition, the IC50 in series [3] is 6.6 nM.

The term inhibition denotes how much of the control response was suppressed. The low end stands for a weak effect, the high end for a strong effect. `CCN(CC)CCn1c2c3c4c(cccc41)C(=O)NN=C3CC(C)(C)C2`: the solubility result in series [4] is recorded as “Soluble”. Further, 20 µM produced 95% inhibition against hERG (KCNH2).

The term bioavailability denotes dose-corrected exposure relative to a reference, in per cent. The low end stands for little systemic uptake, the high end for much systemic uptake. For `O=C(c1cc(Cc2n[nH]c(=O)c3ccccc23)ccc1F)N1CCN(C(=O)C2CC2)CC1` [OLAPARIB], in the series on MDA-MB-436, the TGI entry was “Active”. This molecule yielded a bioavailability in series [5] of 10%.

With `CC1(C)CC2=NNC(=O)c3cccc4c3c2c(n4CCO)C1`, the EC50 in series [2] worked out at 176 nM.

With `CN1CC2=NNC(=O)c3cc(F)cc4[nH]c(c2c34)C1`, the CLint scaled in series [6] was 275 mL/min/kg.

For `CN(C)CCn1c2c3c4c(cc(F)cc41)C(=O)NN=C3CC(C)(C)C2`, the solubility entry in [4] is reported as “Soluble”. The molecule also registered an inhibition at 20 µM against hERG (KCNH2) of 73%. The same molecule displayed an IC50 in series [1] of 0.3 nM.

For the molecule `CN(C)CCn1c2c3c4c(cccc41)C(=O)NN=C3CC(C)(C)C2`, in [4], the solubility result is given as “Soluble”. Also, 20 µM produced 77% inhibition against hERG (KCNH2). The molecule also registered an IC50 in series [1] of 0.3 nM.

`CNCCn1c2c3c4c(cccc41)C(=O)NN=C3CC(C)(C)C2`: the 50% effective concentration (EC50) in series [2] is 0.5 nM. Moreover, the IC50 in series [3] was determined as 7 nM.

In turn, `CC1(C)CC2=NNC(=O)c3cc(F)cc4[nH]c(c2c34)C1` registered an inhibition at 20 µM at hERG (KCNH2) of 32%.

Take `CC1CC2=NNC(=O)c3cc(F)cc4[nH]c(c2c34)C1` (stereo not drawn): the 50% effective concentration (EC50) in [2] was 2.7 nM. The IC50 is 1.3 nM in series [1] and 4.9 nM in series [3].

Turning to `CC1(C)C(=O)C2=NNC(=O)c3cc(F)cc4[nH]c(c2c34)C1=O`, the EC50 in series [2] is 76.1 nM. In [3], this molecule showed an IC50 of 13.1 nM.

For the molecule `Cn1nnc2c(C(N)=O)ncn2c1=O` [TEMOZOLOMIDE], the outcome with NCI-H209 [7] was inactive. Also, in the series on NCI-H209 [8], the Activity was 13%. The TGI result in the series on NCI-H209 [9] was “Active”.

In turn, `CC(C)C1CC2=NNC(=O)c3cc(F)cc4[nH]c(c2c34)C1` (stereo not drawn) displayed an IC50 in series [1] of 0.7 nM.

Turning to `CC1(C)CC2=NNC(=O)c3cccc4c3c2c(n4CCN2CCCCC2)C1`, the solubility result in series [4] was “Soluble”. On hERG (KCNH2), the inhibition at 20 µM was 92%.

The term CL/F denotes the apparent clearance, not corrected for the fraction that reaches the circulation. The molecule `O=C1NN=C2CN(C(=O)C3(c4ccccc4)CC3)Cc3[nH]c4cc(F)cc1c4c32` came in with a CL/F in [10] of 71 mL/min/kg. In series [2], the EC50 was 24.1 nM. Half-maximal inhibition in series [3] (IC50) required 28.1 nM.

Consider `CC1(C(=O)N2CC3=NNC(=O)c4cc(F)cc5[nH]c(c3c45)C2)CC1`, for which, in series [2], the EC50 is 15.4 nM. Further, it took 9.8 nM to reach half-maximal inhibition in [3] (IC50).

As for `O=C1NN=C2CN(S(=O)(=O)C3CC3)Cc3[nH]c4cc(F)cc1c4c32`, the EC50 in series [2] was determined as 9.3 nM. In addition, the IC50 in series [3] turned out to be 8 nM.

As a reminder, the AUC(0-t) is exposure summed from dosing to a finite time, without extrapolation to infinity. A lower AUC(0-t) goes with less exposure. In series [5], `CC(C)N1CC2=NNC(=O)c3cccc4[nH]c(c2c34)C1` returned a bioavailability of 19%. This molecule gave an apparent clearance (CL/F) in series [10] of 114 mL/min/kg. Also, the AUC(0-t) at 24 h in series [11] is 141 ng·h/mL. Moreover, the CLint scaled in series [6] stood at 174 mL/min/kg. In addition, testing at 20 µM against hERG (KCNH2) gave an inhibition of 39%.

`O=C1NN=C2CN(C(=O)C3CC3)Cc3[nH]c4cccc1c4c32` returned a CL/F in series [10] of 114 mL/min/kg. For the same molecule, the CLint scaled in series [6] was 250 mL/min/kg. Moreover, at 20 µM the inhibition on hERG (KCNH2) was 12%.

In series [1], `O=C1NN=C2CCCCc3[nH]c4cc(F)cc1c4c32` gave a concentration for half-maximal inhibition (IC50) of 0.7 nM.

`CC12CCCN1Cc1[nH]c3cc(F)cc4c3c1C2=NNC4=O` (stereo not drawn): the EC50 in [2] turned out to be 54.7 nM. The IC50 in series [3] turned out to be 73 nM.

As for `O=C1NN=C2CN(C(=O)C3(O)CC3)Cc3[nH]c4cc(F)cc1c4c32`, in [2], the EC50 is 3.5 nM. In series [3], this molecule showed an IC50 of 4.7 nM.

On to `NC1(C(=O)N2CC3=NNC(=O)c4cc(F)cc5[nH]c(c3c45)C2)CC1`, for which, in series [2], the EC50 is 22 nM. Also, in series [3], the IC50 turned out to be 9.9 nM.

As to `CC1(C)CCc2[nH]c3cc(F)cc4c3c2C1=NNC4=O`, the EC50 in series [2] amounted to 45.5 nM. In addition, the IC50 in series [3] came to 28.8 nM.

With `CC(C)(N)C(=O)N1CC2=NNC(=O)c3cccc4[nH]c(c2c34)C1`, on hERG (KCNH2), the inhibition at 20 µM is 43%.

For the molecule `CC1(C)CC2=NNC(=O)c3cccc4c3c2c(n4CCN2CCCC2)C1`, the solubility entry in series [4] is recorded as “Soluble”. The molecule further yielded an inhibition at 20 µM at hERG (KCNH2) of 97%.
